# Assay outcomes: PubChem, SRMLSC
# Lung fibro prol: blocks proliferation of human lung fibroblasts. LL 47 human lung fibroblast viability, ATP luminescence; active compounds read low. viability, % at 10 µM. actives 1.1% (n = 85,000);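 active means viability at or below 50% in the single dose screen; inactive means viability above 50%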;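 further: compound exposure lasted 72 h before the ATP readout; 100% = median luminescence of untreated cell-only wells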
#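 Times – overnight cell rest, 72 h compound treatment at 37 °C · Test system – human lung fibroblast line LL 47, low passage · Amount – 1,150 cells in each well · Controls – cell-only wells, no compound · Doses – 0.1% DMSO in all compound wells · Measured by – CellTiter-Glo luminescence · Buffer or medium – IMEM plus 15% FBS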
# H69AR growth 86K: growth inhibitors of human H69AR lung tumor cells. H69AR lung tumor viability, ATP luminescence, 72 h; active compounds read low. viability, % at 10 µM. actives 6% (n = 85,000);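 active means viability at or below 40%; inactive means viability above 40%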;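 further: multidrug resistant small cell line overexpressing MRP-1 efflux transporter; 100% = mean luminescence of untreated control wells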
# HUVEC prolif 384: inhibitors of human endothelial cell proliferation; HUVEC proliferation, CellTiter-Glo luminescence, 72 h; active compounds read low; viability, % at 10 µM (by protocol); actives 1.1% (n = 86,000);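 active means viability at or below 30%; inactive means viability above 30%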;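 further: 100% = median luminescence of DMSO-only cell control wells on each plate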
# HCT116 bCat-KO: beta-catenin-lacking colon tumor cell growth suppression | viability, % at 10 µM | actives 1.5% (n = 140,000) | HCT116 beta-catenin knockout viability, CellTiter-Glo, 60 h; active compounds read low | AID 818;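 active means viability at or under a set limit, the compound median less 4 SD, cut at about 6% in these data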;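 further: 0% = Hyamine 1622 control at 20 µM and 100% = untreated cell control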
# PTEN del growth: growth suppressors of cells with PTEN tumor suppressor deletion; actives 1.2% (n = 140,000); viability, % at 10 µM; AID 827; HCT116 PTEN-null viability, CellTiter-Glo, 60 h; active compounds read low;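 active means viability at or below a set limit, 4 SD under the median of all tested compounds, cut at about 3.7% in these data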;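 further: PTEN knockout HCT116 line with beta catenin targeted HCT116 as companion control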
# Numbers without * were called inactive; / = no result given. Many of the other results were omitted from the sample, so hits are more common in it than they were.
SMILES,Lung fibro prol,H69AR growth 86K,HUVEC prolif 384,HCT116 bCat-KO,PTEN del growth
O=C(Nc1ccccc1-c1nc2ccccc2s1)c1ccco1,83,37*,46,71,65
Cc1ccc(NC2=C(Cl)C(=O)c3ccccc3C2=O)cc1,/,/,/,0.9*,0.8*
CCOc1ccc(Br)cc1S(=O)(=O)Nc1nc(CN2CCOCC2)nc2sc(C)c(C)c12,98,34*,84,98,91
COc1ccc2c(c1)c(=O)cc(-c1ccccc1)n2C,106,55,83,81,90
Cc1sc2nc(CN3CCOCC3)nc(NS(=O)(=O)c3ccccc3)c2c1C,105,89,94,99,97
COc1ccc(/C(O)=C/c2nc3ccc(C(=O)NCCc4cccc(C)c4)cc3[nH]c2=O)cc1OC,/,/,/,2.0*,1.5*
COc1ccc(/C=C(\C#N)c2nc3ccc(C)cc3[nH]2)cc1Oc1ccc(C(F)(F)F)cc1[N+](=O)[O-],/,/,/,1.5*,1.3*
O=C(CSc1nnc(-c2ccncc2)n1-c1ccc(Cl)cc1)N1CCOCC1,106,82,91,96,100
CCCCc1oc2ccccc2c1C(=O)c1cc(I)c(OCCN(CC)CC)c(I)c1,90,2.1*,17*,13,17
Cc1nc(NCCc2ccc(S(N)(=O)=O)cc2)c2c3c(sc2n1)CCC3,/,/,/,84,86
Cc1ccc(-c2nc3cccnc3s2)cc1NS(=O)(=O)c1ccc2c(c1)OCCO2,91,21*,70,73,79
Cc1ccc(Nc2ncnc3c2oc2ccccc23)cc1,99,54,82,90,91
CCN(CC)c1ccc2cc(C(=O)Nc3cccnc3N3CCOCC3)c(=O)oc2c1,64,21*,60,/,/
O=S(=O)(Nc1cccc(-c2nc3cccnc3s2)c1)c1ccc2c(c1)OCCO2,104,80,78,84,73
O=c1c2ccccc2nc(/C=C/c2ccc([N+](=O)[O-])o2)n1CCCO,/,/,/,1.5*,1.3*
CCN(CC)c1ccc2cc(C(=O)Nc3ccccn3)c(=O)oc2c1,96,93,94,99,100
C/C=C(\CS(=O)(=O)c1ccccc1)S(=O)(=O)c1ccccc1,64,25*,89,52,36
CC1(C)OC(=O)N(c2ccccc2)C12C=Cc1cc(Br)ccc1O2 (centres undefined),91,18*,100,66,52
Cc1sc2nc(CN3CCOCC3)nc(NCCc3ccccc3)c2c1C,97,30*,88,79,88
O=C(c1cccc(S(=O)(=O)Nc2cccc(C(F)(F)F)c2)c1)N1CCCCC1,/,/,/,96,98
CC(C)(C)C1C=C(Sc2ccccc2)C(=O)O1 (centres undefined),/,/,/,87,86
COc1cc2cc(/C=C/C(=O)c3ccco3)c(Cl)nc2cc1OC,86,7.9*,68,18,8
O=C(OCn1ncc(Cl)c(Cl)c1=O)c1ccccc1Cl,/,/,/,3.9*,7
C(=N\n1cnnc1)/c1cn(Cc2ccccc2)c2ccccc12,77,75,48,80,80
O=C(NNC(=S)Nc1ccccc1)c1ccco1,/,/,/,95,98
SMILES,Lung fibro prol,H69AR growth 86K,HUVEC prolif 384,HCT116 bCat-KO,PTEN del growth
COc1ccc(Nc2ncnc3c2oc2ccccc23)cc1,98,39*,91,85,80
CC(C)(C)c1ccc(C(=O)NCC(=O)OCC(=O)Nc2ccc3c(c2)OCCO3)cc1,/,/,/,93,105
CCOC(=O)C1(S(=O)(=O)c2ccc(Cl)cc2)CCN(Cc2ccc(C)cc2)CC1,/,/,/,71,84
O=C(/C=C/c1ccco1)NC(=S)NNC(=O)c1ccco1,92,62,28*,60,62
COc1ccc(Cl)cc1NC(=O)c1ccco1,94,83,80,89,95
COc1ccccc1NC(=O)C/C(N)=N/O,/,/,/,97,106
CC(C)c1nnc(NC(=O)c2c(O)c3cccc4c3n(c2=O)CC4)s1,96,28*,86,/,/
CC1Nc2nc(N(C)C)[nH]c(=O)c2NC1C (centres undefined),/,/,/,104.7,105.5
Cc1ccc(Nc2cc(C)nc(NCc3ccccc3)n2)cc1,/,/,/,1.0*,1.0*
O=C(NCc1ccccc1)c1c(O)c2cccc3c2n(c1=O)CCC3,96,73,97,58,55
CCCN1C(=O)SC(CC(=O)Nc2ccccc2C)C1=O (centres undefined),106,30*,93,66,69
O=C(Nc1nnc(-c2ccccc2)s1)c1cc(S(=O)(=O)N2CCOCC2)c(Cl)cc1Cl,93,10.0*,47,35,65
